Source: article PMC8923172 (Antimicrobial Agents and Chemotherapy, 2022)
Like-named read-outs stand apart in the source and are kept apart here. Marks after values point to notes of the source that are not given here. Residues, ends and D or L forms follow the SMILES beside them.

Assays:
[1] = Single-dose i.v. pharmacokinetics in mice; assay type: in vivo, CD-1 mice; details: 5 mg/kg single i.v. bolus, n=4/time point
Summary of the method: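 Male and female CD-1 mice received a single 5 mg/kg i.v. bolus into the lateral tail vein, with 2/sex per time point. EDTA blood was taken by terminal cardiac puncture at 0.25, 1, 2, 4, 8 and 24 h; plasma was stored at −80°C. Sparse-sampling NCA used nominal times, linear-up/log-down AUC, and excluded values below LLOQ.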

[2] = system: LPS-induced ALI; details: single subcutaneous injection 25 mg/kg; cited from earlier work
[3] = Single- and multiple-dose i.v. pharmacokinetics in cynomolgus monkeys; assay type: in vivo, cynomolgus monkeys (Macaca fascicularis); details: for Cmax: 1-h i.v. infusion; for Cmax / AUC0-∞ / AUCτ / CL / λz / Vss / MRT: mean (SD); for MRT: MRTinf
[4] = Coagulation in rats at the end of treatment; assay type: in vivo, Sprague-Dawley rats; details: median (IQR)
[5] = for Cmax: 20-min i.v. infusion, n=12, estimate (SE); for AUCτ / λz: i.v. infusion, n=12, pooled
[6] = both, cynomolgus monkey, plasma, iv, 15 mg/kg/day

CC[C@H](C)[C@@H]1NC(=O)[C@@H]2CSSC[C@H](NC(=O)[C@H](CCCNC(=N)N)NC(=O)[C@@H]3CSSC[C@H](NC1=O)C(=O)N[C@@H]([C@@H](C)O)C(=O)N[C@@H](CCCNC(=N)N)C(=O)NCC(=O)N[C@@H](Cc1ccccc1)C(=O)N3)C(=O)N[C@@H](CC(C)C)C(=O)N[C@H]1CSSC[C@H](NC(=O)[C@H](C(C)C)NC(=O)CNC(=O)[C@H](CCCNC(=N)N)NC(=O)[C@H](CCCNC(=N)N)NC1=O)C(=O)N[C@@H](CCCNC(=N)N)C(=O)N2 [RTD-1, Rhesus theta (θ) defensin-1] (HELM PEPTIDE1{G.F.C.R.C.L.C.R.R.G.V.C.R.C.I.C.T.R}$PEPTIDE1,PEPTIDE1,3:R3-16:R3|PEPTIDE1,PEPTIDE1,5:R3-14:R3|PEPTIDE1,PEPTIDE1,7:R3-12:R3|PEPTIDE1,PEPTIDE1,1:R1-18:R2$$$V2.0)
AUC0-∞ ([1]; pooled NCA): 12,497 ng · h/mL
AUCτ ([1]; pooled NCA): 12,282 ng · h/mL
CL ([1]; pooled NCA): 6.67 mL/min/kg
MRT ([1]; pooled NCA): 2.62 h
λz ([1]; pooled NCA): 0.114 h⁻¹
Cmax ([1]; pooled, estimate (SE)): 8,919 (1,088)^b ng/mL
mean AUC0-∞ [2]: ~9,001 ng · h/mL
Cmax ([3]; 0.3 mg/kg Day 1, n=2): 582 (109) ng/mL
AUC0-∞ ([3]; 0.3 mg/kg Day 1, n=2): 617 (137) ng · h/mL
AUCτ ([3]; 0.3 mg/kg Day 1, n=2): 591 (145) ng · h/mL
CL ([3]; 0.3 mg/kg Day 1, n=2): 498 (111) mL/h/kg
λz ([3]; 0.3 mg/kg Day 1, n=2): 0.523 (0.119) h^−1
Cmax ([3]; 1 mg/kg Day 1, n=2): 2,560 (820) ng/mL
AUC0-∞ ([3]; 1 mg/kg Day 1, n=2): 3,875 (973) ng · h/mL
AUCτ ([3]; 1 mg/kg Day 1, n=2): 3,818 (961) ng · h/mL
CL ([3]; 1 mg/kg Day 1, n=2): 266 (66.9) mL/h/kg
λz ([3]; 1 mg/kg Day 1, n=2): 0.251 (0.035) h^−1
AUCτ ([3]; 3 mg/kg Day 1, n=2): 10,334 (2,239) ng · h/mL
λz ([3]; 3 mg/kg Day 1, n=2): 0.078 (0.017) h^−1
Cmax ([3]; 5 mg/kg Day 1, n=6): 10,700 (2,455) ng/mL
AUCτ ([3]; 5 mg/kg Day 1, n=6): 27,160 (4,286) ng · h/mL
λz ([3]; 5 mg/kg Day 1, n=6): 0.323 (0.016) h^−1
AUCτ ([3]; 5 mg/kg Day 10, n=6): 38,936 (9,829) ng · h/mL
CL ([3]; 5 mg/kg Day 10, n=6): 136 (36.5)# mL/h/kg
λz ([3]; 5 mg/kg Day 10, n=6): 0.157 (0.009)# h^−1
accumulation: mean AUCτ day 10 vs mean AUC0-∞ day 1 ([3]; 5 mg/kg/day): approximately 1.4 fold
Cmax ([3]; 10 mg/kg Day 1, n=8): 26,675 (8,240) ng/mL
AUCτ ([3]; 10 mg/kg Day 1, n=8): 76,083 (23,562) ng · h/mL
CL ([3]; 10 mg/kg Day 1, n=8): 143 (48.2)* mL/h/kg
λz ([3]; 10 mg/kg Day 1, n=8): 0.192 (0.034)* h^−1
AUCτ ([3]; 10 mg/kg Day 10, n=6): 117,529 (26,077) ng · h/mL
CL ([3]; 10 mg/kg Day 10, n=6): 88.5 (18.5)* mL/h/kg
Vss ([3]; 10 mg/kg Day 10, n=6): 624 (88.2) mL/kg
λz ([3]; 10 mg/kg Day 10, n=6): 0.120 (0.018)* h^−1
accumulation: mean AUCτ day 10 vs mean AUC0-∞ day 1 ([3]; 10 mg/kg/day): ~1.5 fold
Cmax ([3]; 15 mg/kg Day 1, n=12): 46,458 (15,247)† ng/mL
AUCτ ([3]; 15 mg/kg Day 1, n=12): 138,135 (34,942) ng · h/mL
CL ([3]; 15 mg/kg Day 1, n=12): 114 (25.7) mL/h/kg
Vss ([3]; 15 mg/kg Day 1, n=12): 629 (176)† mL/kg
λz ([3]; 15 mg/kg Day 1, n=12): 0.149 (0.019)† h^−1
AUCτ ([3]; 15 mg/kg Day 4, n=2): 139,595 (2,366) ng · h/mL
λz ([3]; 15 mg/kg Day 4, n=2): 0.072 (0.020) h^−1
AUCτ ([3]; 15 mg/kg Day 7, n=2): 154,149 (12,406) ng · h/mL
λz ([3]; 15 mg/kg Day 7, n=2): 0.071 (0.017) h^−1
Cmax ([3]; 15 mg/kg Day 10, n=9): 32,233 (13,933)† ng/mL
AUCτ ([3]; 15 mg/kg Day 10, n=9): 173,315 (67,934) ng · h/mL
Vss ([3]; 15 mg/kg Day 10, n=9): 1,139 (411)† mL/kg
λz ([3]; 15 mg/kg Day 10, n=9): 0.078 (0.020)† h^−1
MRT ([3]; both, cynomolgus monkey, plasma, iv, 0.3 mg/kg, 0.3 mg/kg Day 1, n=2): 1.24 h
MRT ([3]; both, cynomolgus monkey, plasma, iv, 1 mg/kg, 1 mg/kg Day 1, n=2): 1.82 h
MRT ([3]; both, cynomolgus monkey, plasma, iv, 3 mg/kg, 3 mg/kg Day 1, n=2): 4.3 h
MRT ([3]; both, cynomolgus monkey, plasma, iv, 5 mg/kg, 5 mg/kg Day 1, n=6): 2.94 h
MRT ([3]; both, cynomolgus monkey, plasma, iv, 5 mg/kg, 5 mg/kg Day 10, n=6): 4.84 h
MRT ([3]; both, cynomolgus monkey, plasma, iv, 10 mg/kg, 10 mg/kg Day 1, n=8): 4.4 h
MRT ([3]; both, cynomolgus monkey, plasma, iv, 10 mg/kg, 10 mg/kg Day 10, n=6): 7.2 h
MRT ([3]; both, cynomolgus monkey, plasma, iv, 15 mg/kg, 15 mg/kg Day 1, n=12): 5.48 h
MRT ([3]; both, cynomolgus monkey, plasma, iv, 15 mg/kg, 15 mg/kg Day 4, n=2): 11.8 h
MRT ([3]; both, cynomolgus monkey, plasma, iv, 15 mg/kg, 15 mg/kg Day 7, n=2): 12.3 h
MRT ([3]; both, cynomolgus monkey, plasma, iv, 15 mg/kg, 15 mg/kg Day 10, n=9): 12 h
level at 288 h [3, 6]: 537 ng/mL
level at 576 h [3, 6]: 12.5 ng/mL
time plasma concentrations detectable post-end of infusion ([3]; single dose of 0.3 or 1 mg/kg): up to 12 h
APTT ([4]; female, 5 mg/kg): 10.60 (0.70) s
Fibrinogen ([4]; female, 5 mg/kg): 223.00 (80.00) mg/dL
PT ([4]; female, 5 mg/kg): 16.30 (1.40) s
APTT ([4]; female, 10 mg/kg): 10.85 (2.43) s
Fibrinogen ([4]; female, 10 mg/kg): 283.00 (36.50) mg/dL
PT ([4]; female, 10 mg/kg): 17.05 (0.60) s
APTT ([4]; female, 20 mg/kg, day 2): 29.20 (20.65)^b^,^c^,^d s
Fibrinogen ([4]; female, 20 mg/kg, day 2): 83.00 (151.75)^d mg/dL
PT ([4]; female, 20 mg/kg, day 2): 23.45 (9.75)^b^,^c s
APTT ([4]; male, 5 mg/kg): 14.80 (0.98) s
Fibrinogen ([4]; male, 5 mg/kg): 262.50 (9.00) mg/dL
PT ([4]; male, 5 mg/kg): 15.95 (0.50) s
APTT ([4]; male, 10 mg/kg): 14.60 (1.05) s
Fibrinogen ([4]; male, 10 mg/kg): 261.00 (54.75) mg/dL
PT ([4]; male, 10 mg/kg): 17.50 (1.40) s
APTT ([4]; male, 20 mg/kg, day 2): 18.50 (3.13)^b^,^c^,^d s
Fibrinogen ([4]; male, 20 mg/kg, day 2): 98.00 (18.50)^b^,^c^,^d mg/dL
PT ([4]; male, 20 mg/kg, day 2): 21.25 (1.40)^b^,^c s
Cmax ([5]; 5 mg/kg Day 1): 7,468 (1,202)^b ng/mL
AUCτ ([5]; 5 mg/kg Day 1): 14,956 ng · h/mL
λz ([5]; 5 mg/kg Day 1): 0.056 h⁻¹
AUCτ ([5]; 5 mg/kg Day 7): 12,468 ng · h/mL
λz ([5]; 5 mg/kg Day 7): 0.104 h⁻¹
AUCτ on day 7 lower than AUC0-∞ on day 1 ([5]; 5 mg/kg/day): 22%
Cmax ([5]; 10 mg/kg Day 1): 27,533 (1,419)* ng/mL
AUCτ ([5]; 10 mg/kg Day 1): 41,669 ng · h/mL
λz ([5]; 10 mg/kg Day 1): 0.148 h⁻¹
λz ([5]; 10 mg/kg Day 7): 0.133 h⁻¹
AUCτ on day 7 lower than AUC0-∞ on day 1 ([5]; 10 mg/kg/day): 19%
Cmax ([5]; 20 mg/kg Day 1): 35,400 (5,350)# ng/mL
λz ([5]; 20 mg/kg Day 1): 0.221 h⁻¹
plasma levels during the recovery period (day 25) ([5]; all rats except one female at 10 mg/kg): undetectable
increase in AUC0-∞ from 5 mg/kg to 20 mg/kg ([5]; single ascending dose): 8 fold
